The sample as a whole holds a higher share of hits than the screen did.
S1P4 antag – human S1P4 receptor antagonism | 220,000 tested, 0.26% active | AID 1510 | S1P4-expressing cells, antagonist mode, reporter read-out | inhibition, % at 4.98 µM; in the data active = inhibition above about 29%
S1P3 antagonist – blocks the human S1P3 receptor; Q99500; CHO S1P3 NFAT-BLA reporter, FRET fluorescence, antagonist mode; inhibition, % at 4.98 µM; 170,000 tested, 0.27% active;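 active = inhibition above the plate cutoff, the mean inhibition of test wells on that plate plus 3 SD, cut at about 28% in these data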;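 also: cells challenged with S1P at its EC80 of 0.8 µM; blue over green emission ratio from cleaved BLA substrate after 4 h stimulation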
Target sequence (Q99500 whole entry, looked up): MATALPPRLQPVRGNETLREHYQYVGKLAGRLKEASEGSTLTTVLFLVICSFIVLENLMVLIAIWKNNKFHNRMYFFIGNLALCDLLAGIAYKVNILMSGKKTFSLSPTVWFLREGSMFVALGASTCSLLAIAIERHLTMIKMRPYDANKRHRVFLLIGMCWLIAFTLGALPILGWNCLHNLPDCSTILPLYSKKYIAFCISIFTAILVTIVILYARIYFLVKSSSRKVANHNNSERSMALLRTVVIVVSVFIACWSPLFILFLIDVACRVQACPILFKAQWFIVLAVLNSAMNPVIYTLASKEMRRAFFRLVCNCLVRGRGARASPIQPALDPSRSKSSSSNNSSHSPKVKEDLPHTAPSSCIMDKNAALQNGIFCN
Mdm2 ligase inh – Mdm2 E3 ligase (human) inhibition. Q00987. cell-based MDM2 ubiquitination luciferase reporter, 2 h; 0 = plate control, 100 = twice control, blank-subtracted. signal enhancement, % at 5 µM. 210,000 tested, 0.11% active. AID 1230;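 active = signal enhancement of 30% or more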;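 also: luminescence tracks abundance of the self-degrading MDM2-luciferase fusion protein; higher signal means inhibition of MDM2 E3 ligase activity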
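Material: Stable MDM2–luciferase fusion reporter cells | Amount: 2000 cells seeded into each well | Dosing: One concentration, 5 µM, with 0.2% DMSO | Incubation: 4 h cell settling then 2 h compound exposure, 37 °C | Measured by: Luciferase luminescence | Read-out basis: % enhancement relative to plate controls after blank subtraction | Benchmarks: Control and blank well means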
L major viab – Leishmania major promastigote growth inhibition. Leishmania major promastigotes, resazurin fluorescence viability. AID 1063. 200,000 tested, 9% active. inhibition, % at 10 µM; in the data active = inhibition above about 50%;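 also: promastigotes grown with compound for 44 hours at 28 °C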
S1P4 agonist – activates the human S1P4 receptor; 220,000 tested, 0.35% active; AID 1509; activation, % at 4.98 µM; S1P4-expressing cell line, agonist reporter assay; in the data active = activation above about 11%
Numbers stand for hits; n = inactive; x = no result given.

SMILES	S1P4 antag	S1P3 antagonist	Mdm2 ligase inh	L major viab	S1P4 agonist
CC(Oc1ccc2ccc(=O)oc2c1)C(=O)c1ccccc1 (stereo not given)	n	n	n	68.9	n
O=C(c1ccc(Cn2ccc([N+](=O)[O-])n2)cc1)N1CCN(Cc2ccccc2)CC1	n	n	n	x	n
CC1CCN(CCCOc2ccc(Cl)cc2Br)CC1	n	n	n	87	n
Cc1cc(C)n(-c2cc(N3CCN(C(=O)c4cccc(F)c4)CC3)ccc2[N+](=O)[O-])n1	n	n	n	n	n
Cc1ccc(CN2CCSc3ccc(C(=O)NC4CCN(Cc5ccccc5)CC4)cc32)cc1	n	n	n	90	n
COc1ccc(CNCc2cccc(Cl)c2)cc1	n	n	x	66	n
Cn1c(=O)oc2cc(S(=O)(=O)N3CCN(Cc4ccc5c(c4)OCO5)CC3)ccc21	n	n	n	76	n
CC(C)N1C(=O)/C(=C\c2nc3ccccc3c(=O)[nH]2)c2ccccc21	n	n	n	100.2	n
CC(C)(C)NC(=O)c1ccc(COc2ccccc2Br)o1	n	n	n	78	n
Cc1noc(C)c1COc1ccc(C(=O)NCc2ccccn2)cc1	n	n	68.4	n	n
CCCCc1ccc(C2C3=C(CC(C)(C)CC3=O)NC3=C2C(=O)c2ccccc23)cc1 (stereo not given)	n	n	n	99.0	n
CN1CCN(C(=S)c2ccc(Cl)cc2)CC1	n	x	n	89.6	n
C/C(=N/N=C1/NC(=O)CC(C(=O)O)S1)c1ccccc1 (stereo not given)	n	n	n	n	n
O=c1c2c(-c3ccccc3)csc2ncn1/N=C/c1c2ccccc2cc2ccccc12	n	x	n	100	n
COc1ccc(CCn2c(-c3ccco3)nc3nc4ccccc4nc32)cc1	n	n	n	n	n
O=C(c1ccc(S(=O)(=O)N2CCCCC2)cc1)N1CCN(Cc2ccc3c(c2)OCO3)CC1	n	n	n	98	n
O=C(NC(=S)Nc1ccccc1N1CCCC1)c1ccccc1[N+](=O)[O-]	n	n	n	n	n
Cc1c(Br)c([N+](=O)[O-])nn1CC(=O)c1ccccc1	n	n	n	n	n
COc1cc2ncnc(NCc3ccccc3Cl)c2cc1OC	n	n	n	n	n
COC(=O)c1c(NC(=O)CN2C(=O)NC3(CCc4ccccc4C3)C2=O)sc2c1CCCCC2 (stereo not given)	n	n	n	n	n
O=C(NCCO)/C(=C\c1ccc(Br)cc1)NC(=O)c1cccs1	n	n	n	n	n
O=S(=O)(c1cccc(F)c1)N1CCN(Cc2ccc3c(c2)OCO3)CC1	n	x	n	74	n
CCN(CC)CC(=O)n1c2c(c3ccccc31)CCCC2	n	n	n	n	n
O=C(Nc1cccc([N+](=O)[O-])c1)Nc1cccs1	n	n	n	n	n
CCn1c2ccccc2c2cc(CN3CCN(S(=O)(=O)CC)CC3)ccc21	n	n	n	n	n
SMILES	S1P4 antag	S1P3 antagonist	Mdm2 ligase inh	L major viab	S1P4 agonist
COc1ccc(OC)c(NC(=O)COC(=O)c2c3c(nc4ccccc24)CCCC3)c1	n	x	x	n	n
COc1ccc(-c2csc(/C(C#N)=C\c3ccc(OC)c([N+](=O)[O-])c3)n2)cc1	n	n	n	91	n
CC(=O)Cc1cc(O)c2ccccc2c1OC(=O)c1ccccc1	n	n	n	n	n
Cc1cccc(OCCCN2CCCCCC2)c1	n	n	n	98	n
O=C(NNC1=Nc2cccc3cccc1c23)c1ccc(Br)cc1	n	n	n	82.1	n
CC1CC(C)(C)NC(=S)N1CCC(=O)NCc1ccc(Cl)cc1 (stereo not given)	n	n	n	n	n
CCOc1ccc(-n2c(C)nc(O)c2N=Nc2ccccc2)cc1	n	n	n	n	n
COC(=O)c1c(NC(=O)CN2CCC3(O)CCCCC3C2c2ccc(OC)cc2OC)sc(C)c1C (stereo not given)	n	n	n	62	n
N#Cc1ccccc1NC(=O)COC(=O)/C=C/c1cn(-c2ccccc2)nc1-c1ccc(Cl)cc1	n	n	n	n	n
CN1CCN(S(=O)(=O)c2ccc(NC(=O)c3csc4ccccc34)cc2)CC1	n	n	n	56	n
CCOC(=O)C1CCN(c2nc(N)c3c(N)nc(SCC(=O)O)cc3c2C#N)CC1	n	n	n	x	n
Oc1ccc(Nc2nc3ccccc3nc2Nc2ccc(O)cc2)cc1	n	x	n	92	n
CCC(=O)Nc1cccc(C(=O)Nc2nccs2)c1	n	n	n	n	n
CCN1CCN(CC(O)COc2ccc(Cl)cc2)CC1 (stereo not given)	n	x	n	89	n
CCCCn1c(=N)n(CC(O)COc2cccc(C)c2)c2ccccc21 (stereo not given)	n	n	n	100.4	n
Cn1c(N)c(Sc2ccc(F)cc2)c(=O)n(C)c1=O	n	n	n	n	n

Screening results as filed in PubChem.
